This is a sample that favours compounds with a hit; in the whole collection about 3.8% have one here.
ANO1 activ – activates or potentiates the mouse TMEM16A chloride channel; Q8BHY3; HEK293 TMEM16A/YFP-H148Q/I152L, iodide quench fluorescence; stronger effect = lower value; B-score at 10 µM; 340,000 tested, 0.3% active;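 active = fluorescence-ratio B-score plate-corrected deviation score at least 3 library SD below zero, with starting fluorescence score within 5 deviations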;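 also: channel opened by trigger with iodide after compound preincubation; score built on the fluorescence ratio of max minus min over baseline; more negative score means more quench and so TMEM16A activation or potentiation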
Target sequence (Q8BHY3 whole entry, looked up): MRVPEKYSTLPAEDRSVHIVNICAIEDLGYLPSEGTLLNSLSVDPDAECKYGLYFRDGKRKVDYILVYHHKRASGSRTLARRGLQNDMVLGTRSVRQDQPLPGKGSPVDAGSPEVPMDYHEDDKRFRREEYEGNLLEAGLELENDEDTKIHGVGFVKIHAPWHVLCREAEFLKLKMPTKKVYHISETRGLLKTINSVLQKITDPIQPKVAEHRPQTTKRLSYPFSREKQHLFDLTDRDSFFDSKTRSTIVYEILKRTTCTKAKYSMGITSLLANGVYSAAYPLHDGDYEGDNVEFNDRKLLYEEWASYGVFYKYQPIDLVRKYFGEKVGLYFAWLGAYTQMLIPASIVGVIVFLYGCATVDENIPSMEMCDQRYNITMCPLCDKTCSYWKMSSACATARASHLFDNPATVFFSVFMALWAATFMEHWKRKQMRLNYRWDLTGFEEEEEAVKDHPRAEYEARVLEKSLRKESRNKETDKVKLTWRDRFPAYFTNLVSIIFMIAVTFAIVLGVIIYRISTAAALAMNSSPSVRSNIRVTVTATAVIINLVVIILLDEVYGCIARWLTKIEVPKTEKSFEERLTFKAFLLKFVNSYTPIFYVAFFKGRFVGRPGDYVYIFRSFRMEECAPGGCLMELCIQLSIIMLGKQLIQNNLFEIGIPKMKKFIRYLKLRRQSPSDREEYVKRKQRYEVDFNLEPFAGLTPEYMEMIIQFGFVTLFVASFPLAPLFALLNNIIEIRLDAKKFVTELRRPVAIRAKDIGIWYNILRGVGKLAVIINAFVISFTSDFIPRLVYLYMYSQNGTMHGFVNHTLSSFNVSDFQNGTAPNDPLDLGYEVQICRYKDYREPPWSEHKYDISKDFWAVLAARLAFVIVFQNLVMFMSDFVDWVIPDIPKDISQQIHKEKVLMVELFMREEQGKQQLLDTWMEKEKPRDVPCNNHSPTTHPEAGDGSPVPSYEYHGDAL
MC4R ag barr – agonists of human melanocortin 4 receptor (MC4R) beta-arrestin; U2OS MC4R beta-arrestin complementation, luminescence; percent of melanotan II response, DMSO zero; P32245; 360,000 tested, 0.98% active; activation, % at 8.9 µM;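 active = activation above a per-plate cutoff, the mean activation of sample wells on that plate plus 3 SD, cut at about 8% in these data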
CSC inhib – cancer stem cell inhibition. cancer stem cell-like cells viability, luminescence. inhibition, % at 7.5 µM. 300,000 tested, 1.1% active. AID 2717; in the data active = inhibition above about 75%; tested in HMLE shEcad cells
Beta apoptosis – beta cell apoptosis inhibition; protection from apoptosis, % (test concentration not listed); 300,000 tested, 0.8% active; INS-1E cytokine-induced death, ATP luminescence, 48 h; percent of positive-control rescue, neutral wells zero;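 active = Every replicate reaches about 75%, or at least half do and their mean reaches it too, limit read from the data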;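 also: higher means more ATP so stronger rescue from cytokine killing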
TMEM16A inh – blocks the mouse calcium-activated chloride channel TMEM16A; Q8BHY3; HEK293 TMEM16A/YFP iodide influx fluorescence, ionomycin; normalized B-score (activity score, 25-100; higher = stronger inhibition) at 10 µM; 310,000 tested, 1.2% active; AID 588511;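 active = ratio plate-corrected score three or more library SD toward inhibition, starting fluorescence score within five deviations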;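 also: score derived from kinetic fluorescence span divided by baseline fluorescence per well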
MC4R antagonist – antagonists of human melanocortin 4 receptor (MC4R) | inhibition, % at 6.5 µM | AID 540295 | MC4R-expressing cells, MTII-stimulated cAMP, LANCE TR-FRET | 360,000 tested, 0.48% active;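 active = inhibition above its plate's cutoff, the mean of tested wells on that plate plus 3 SD, cut at about 29% in these data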
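Assay system: human MC4R-expressing U2OS cells; reagent: Melanotan II stimulation of cells; dosing: 6.5 µM single dose; timing: compound 30 min, challenge 1 h, detection 1 h; signal: TR-FRET cAMP assay; replicates: one well per compound, no replicates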
MC4R barr conf – human MC4R beta-arrestin agonism confirmation | shares compounds with MC4R ag barr | U2OS MC4R beta-arrestin recruitment, luminescence; scaled DMSO 0%, Melanotan II 100% | activation, % at 8.9 µM | 2,400 tested, 31% active;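 active = mean activation across replicates above the hit cutoff set in the earlier primary screen, cut at about 8% in these data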
MOR-DOR barr ag – activates mu-delta opioid heterodimer, MC4R agonist counter-screen; 2,400 tested, 5.8% active; U2OS PathHunter beta-arrestin, beta-gal luminescence; percent of deltorphin B response, DMSO zero; activation, % at 9.2 µM; shares compounds with MC4R ag barr;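 active = mean activation across replicates exceeds the hit threshold derived in the earlier primary screen, cut at about 18% in these data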
Large screens that a line does not name were inactive (follow-up assays come after a bar, where shown).

COCC(=O)Nc1sc2c(c1C(=O)OC)CCCC2	none
COc1ccc2oc(C(=O)Nc3ccc(C)cn3)c(C)c2c1	MC4R ag barr 13 | MC4R barr conf inactive | MOR-DOR barr ag inactive
Nc1c(-c2ccccn2)cnn1-c1nc(-c2ccc(F)cc2)cs1	MC4R ag barr 9.7 | MC4R barr conf inactive | MOR-DOR barr ag inactive
CCSc1ccc(-c2cc(NC=O)c3ncc(-c4cccc(C(=O)N(C)C)c4)n3c2)cc1	MC4R ag barr 10 (no result: ANO1 activ, CSC inhib, Beta apoptosis, TMEM16A inh) | MC4R barr conf 9.1 | MOR-DOR barr ag inactive
Cc1ccc(C(=O)Nc2ccc(S(=O)(=O)NC3=NCCCCC3)cc2)cc1S(=O)(=O)N1CCOCC1	none (no result: TMEM16A inh)
O=S(=O)(Nc1ccc(-n2cccc2)cc1)c1ccc(Cl)cc1Cl	MC4R ag barr 11 | MC4R barr conf inactive | MOR-DOR barr ag inactive
Cn1c(SCCC#N)nnc1-c1ccc(F)cc1	none
CC1CCC(C(C)C)C(OC(=O)Cn2c(-c3ccc(F)cc3)[n+](C)c3ccccc32)C1 (centres undefined)	MC4R ag barr 17, Beta apoptosis 105, TMEM16A inh 100 | MC4R barr conf 16 | MOR-DOR barr ag inactive
CCOC(=O)CCSc1nc(-c2ccc3c(c2)OCO3)cc(C(F)(F)F)c1C#N	none
Cc1cc(C)c(/C=N/NC(=O)c2nnn(-c3nonc3N)c2CN2CCC(C)CC2)c(C)c1	MC4R ag barr 17 | MC4R barr conf 16 | MOR-DOR barr ag inactive
COc1ccccc1NC(=O)COC(=O)c1cc2ccccc2cc1O	MC4R ag barr 17 (no result: CSC inhib, TMEM16A inh) | MC4R barr conf inactive | MOR-DOR barr ag inactive
COc1nc(-c2ccc(Cl)cc2)ccc1-c1noc(-c2ccco2)n1	none
O=C(Cc1csc(-c2ccccc2)n1)Nc1ccc(C(F)(F)F)cc1	MC4R ag barr 14 | MC4R barr conf inactive | MOR-DOR barr ag inactive
COc1ccc(-n2nc(C(=O)N3CCC(N4CCCCC4)CC3)c3c4ccccc4n(C)c3c2=O)cc1	none
COc1ccc(CNC(=S)Nc2cc(OC)ccc2OC)cc1	none
COc1ccc(-c2cnc3c(NC(C)=O)cc(-c4ccc(C(=O)NC5CC5)cc4)cn23)cc1OC	none (no result: ANO1 activ, CSC inhib, Beta apoptosis, TMEM16A inh)
COc1nc2c(C)cccc2cc1-c1noc(-c2ccco2)n1	MC4R ag barr 14.4 | MC4R barr conf inactive | MOR-DOR barr ag inactive
Cc1c(CCOC(=O)C23CC4(C)CC(C)(CC(C)(C4)C2)C3)sc[n+]1CC(=O)c1ccccc1	MC4R ag barr 17.4 (no result: CSC inhib) | MC4R barr conf 16.3 | MOR-DOR barr ag inactive
COc1ccc2c(c1)cc1c(=O)n(CC(=O)NCCCN3CCOCC3)nc(C)n12	none
CC(C)c1c(C(=O)N/N=C/c2ccc(OCc3ccccc3)cc2)nnn1-c1nonc1N	MC4R ag barr 14 | MC4R barr conf inactive | MOR-DOR barr ag inactive
COc1cc(OC)c2ccc(=O)oc2c1C(CCN1CCCC(C)C1)c1ccc(N(C)C)cc1 (centres undefined)	none
Cc1cc(OCCN2CCC(Cc3ccccc3)CC2)ccc1[N+](=O)[O-]	MC4R ag barr 14 | MC4R barr conf inactive | MOR-DOR barr ag inactive
Cc1cc(C(C)(C)C)cc(CN2CCN(S(=O)(=O)c3cccs3)CC2)c1O	none (no result: ANO1 activ, CSC inhib, Beta apoptosis, TMEM16A inh)
C[C@H](O)[C@@H]1CN2CCc3c([nH]c4ccccc34)[C@@H]2C[C@@H]1N(C)C(=O)NC1CCCCC1	none (no result: ANO1 activ, CSC inhib, Beta apoptosis, TMEM16A inh)
CC1=C(C(=O)N(C(C)C)C(C)C)CC(CC(=O)NCc2cccs2)C(=O)N1Cc1ccccc1 (centres undefined)	none (no result: ANO1 activ, CSC inhib, Beta apoptosis, TMEM16A inh)
O=C(O)c1ccc(-n2ncc(Cl)c(Cl)c2=O)cc1	none (no result: ANO1 activ, CSC inhib, Beta apoptosis, TMEM16A inh)
C/C(=N\Nc1nc2ccccc2[nH]1)c1ccc2c(c1)OCCO2	MC4R ag barr 9.8 | MC4R barr conf inactive | MOR-DOR barr ag inactive
CCOc1cc(NC(=O)c2ccco2)c(OCC)cc1NC(=O)c1cc(OC)c(OC)c(OC)c1	MC4R ag barr 13 (no result: CSC inhib) | MC4R barr conf inactive | MOR-DOR barr ag 53
O=S(=O)(N(Cc1ccccc1)[C@@H](CO)Cc1ccccc1)N(Cc1ccccc1)[C@@H](CO)Cc1ccccc1	MC4R ag barr 12.8 (no result: TMEM16A inh) | MC4R barr conf inactive | MOR-DOR barr ag inactive
CCOc1ccc2oc(C(=O)OCC(=O)NCc3ccc(OC)cc3)c(C)c2c1	MC4R ag barr 30 (no result: TMEM16A inh) | MC4R barr conf inactive | MOR-DOR barr ag inactive
Cc1c(CCO)c(=O)[nH]n1S(=O)(=O)c1ccc(F)cc1	none
C=CCn1c(SCC(=O)Nc2ccccc2C)nc2sc(C)c(C)c2c1=O	MC4R ag barr 24 | MC4R barr conf inactive | MOR-DOR barr ag inactive
NC(Cc1ccc(Cl)cc1)c1csc(Nc2ccc(C(=O)c3ccccc3)cc2)n1 (centres undefined)	MC4R ag barr 12 (no result: ANO1 activ, CSC inhib, Beta apoptosis, TMEM16A inh) | MC4R barr conf 18 | MOR-DOR barr ag 19
Cc1ccc(NC(=O)c2sc(N)nc2-c2ccc([N+](=O)[O-])cc2)cc1C	MC4R ag barr 11 | MC4R barr conf inactive | MOR-DOR barr ag inactive
CCOC(=O)c1ccc(S(=O)(=O)NC2CCC(C)CC2)cc1 (centres undefined)	MC4R ag barr 10.6 (no result: TMEM16A inh) | MC4R barr conf inactive | MOR-DOR barr ag inactive
Cc1ccc(C(=O)Nc2nnc(S(=O)(=O)N3CCC(C)CC3)s2)cc1	none
CCOC(=O)c1c(Nc2ccccc2)sc(/C=C2\C=Nc3ccccc32)c1O	MC4R ag barr 15 | MC4R barr conf inactive | MOR-DOR barr ag inactive
O=C(Nc1ccc(Br)cc1)c1ccc(CSC2=NCCS2)cc1	MC4R ag barr 29 | MC4R barr conf inactive | MOR-DOR barr ag inactive
N/C(=N\c1nc(CSc2nc3ccccc3s2)cc(=O)[nH]1)Nc1ccc(F)cc1	MC4R ag barr 12 | MC4R barr conf inactive | MOR-DOR barr ag inactive
CC(C)(C)NC(=O)CSc1nnc(-c2ccncc2)n1Cc1ccccc1	none
Cn1nc(-c2ccccc2)cc1NC(=O)Nc1ccc(C(C)(C)C)cc1	MC4R ag barr 12 | MC4R barr conf inactive | MOR-DOR barr ag inactive
Cc1cc(C)n(CCc2nc(-c3ccc(F)cc3)cs2)n1	none
Nc1cc(Cl)ccc1C(=O)OCC(=O)N1CCOCC1	none
Cc1nc(NC(=O)/C=C/c2ccccc2)sc1C(=O)Nc1cccc(Cl)c1	MC4R ag barr 12 | MC4R barr conf inactive | MOR-DOR barr ag inactive
Cc1ccc(C2=Nc3ccccc3N=C(c3ccco3)C2)c(O)c1	MC4R ag barr 17 | MC4R barr conf inactive | MOR-DOR barr ag inactive
CC1Sc2ccc(S(=O)(=O)N3CCC(C(=O)NCC(C)c4ccccc4)CC3)cc2NC1=O (centres undefined)	none
CCOc1ccc(C2=CSC3=NCCN23)cc1[N+](=O)[O-]	none
COc1ccc([C@@H]2CC(=O)c3c(O)cc(O)cc3O2)cc1O	none
C=CCNc1nc2c(c(=O)[nH]c(=O)n2C)n1CCCc1ccccc1	none
Cc1cccc(NC(=O)CNC(=O)c2sc3ccccc3c2Cl)n1	MC4R ag barr 11 | MC4R barr conf inactive | MOR-DOR barr ag inactive
